The source made the active and inactive calls. No cut-off for these calls is given here.
Key:
Raji = test: Antiproliferative activity against human Raji cells after 48 hrs by MTT assay; type: functional, cell-based
In short: (§1)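 Cells seeded at 5000 per well and left overnight, then exposed to increasing concentrations (0-50 μM) for 48 h. […] HL-60/MX2 is a mitoxantrone-selected HL-60 derivative with reduced Topo IIα/β.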

[1] = target: T1, DNA topoisomerase 2-alpha (Homo sapiens, UniProt P11388); conditions: 100 uM
T1 sequence (P11388 whole entry): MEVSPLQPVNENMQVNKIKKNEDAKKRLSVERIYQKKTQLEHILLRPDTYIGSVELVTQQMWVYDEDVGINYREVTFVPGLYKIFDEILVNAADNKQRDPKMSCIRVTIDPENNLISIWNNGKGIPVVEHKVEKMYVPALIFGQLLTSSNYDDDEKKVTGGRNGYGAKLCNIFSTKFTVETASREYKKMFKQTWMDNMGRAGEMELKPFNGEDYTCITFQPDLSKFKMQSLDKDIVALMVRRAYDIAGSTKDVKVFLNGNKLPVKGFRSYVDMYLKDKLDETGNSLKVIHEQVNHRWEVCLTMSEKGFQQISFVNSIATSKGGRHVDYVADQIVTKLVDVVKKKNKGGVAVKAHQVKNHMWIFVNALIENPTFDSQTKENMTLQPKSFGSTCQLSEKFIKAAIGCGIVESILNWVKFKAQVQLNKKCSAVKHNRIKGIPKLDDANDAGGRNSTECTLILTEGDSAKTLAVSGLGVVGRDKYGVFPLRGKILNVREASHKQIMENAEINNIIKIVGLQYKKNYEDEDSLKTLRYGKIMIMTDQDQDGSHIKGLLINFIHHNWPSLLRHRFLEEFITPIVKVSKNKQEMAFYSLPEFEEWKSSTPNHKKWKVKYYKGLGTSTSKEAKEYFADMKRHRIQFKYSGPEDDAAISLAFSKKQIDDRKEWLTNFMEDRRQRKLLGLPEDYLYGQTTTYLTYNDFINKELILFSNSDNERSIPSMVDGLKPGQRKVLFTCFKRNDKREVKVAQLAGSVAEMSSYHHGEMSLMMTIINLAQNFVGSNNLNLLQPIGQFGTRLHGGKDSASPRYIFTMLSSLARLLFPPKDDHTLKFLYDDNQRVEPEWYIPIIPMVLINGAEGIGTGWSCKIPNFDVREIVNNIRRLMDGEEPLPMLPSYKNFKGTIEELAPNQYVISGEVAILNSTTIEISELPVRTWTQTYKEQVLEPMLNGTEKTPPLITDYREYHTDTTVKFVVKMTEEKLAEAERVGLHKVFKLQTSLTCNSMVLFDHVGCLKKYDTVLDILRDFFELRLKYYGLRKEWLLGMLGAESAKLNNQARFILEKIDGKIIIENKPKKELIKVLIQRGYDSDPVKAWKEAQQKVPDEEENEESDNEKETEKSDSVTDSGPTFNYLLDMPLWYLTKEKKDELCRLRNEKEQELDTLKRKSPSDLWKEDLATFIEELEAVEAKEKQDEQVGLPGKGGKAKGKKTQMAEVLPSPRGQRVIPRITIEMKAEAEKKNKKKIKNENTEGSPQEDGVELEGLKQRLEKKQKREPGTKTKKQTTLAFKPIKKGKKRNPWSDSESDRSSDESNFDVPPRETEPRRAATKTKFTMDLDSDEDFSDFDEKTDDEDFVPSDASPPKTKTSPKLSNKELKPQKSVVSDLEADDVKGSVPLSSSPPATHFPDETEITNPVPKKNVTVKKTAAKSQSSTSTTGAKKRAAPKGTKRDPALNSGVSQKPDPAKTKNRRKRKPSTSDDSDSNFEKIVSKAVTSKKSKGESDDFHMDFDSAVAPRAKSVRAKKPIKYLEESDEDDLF

A549 = test: Antiproliferative activity against human A549 cells after 48 hrs by MTT assay; type: functional, cell-based; conditions: A549, 48 h; in short: as §1
[2] = Antiproliferative activity against human HL60 cells after 48 hrs by MTT assay; type: functional, cell-based; conditions: HL-60, 48 h; in short: as §1
[3] = target: T2, DNA topoisomerase 1 (Homo sapiens) (UniProt P11387); conditions: 0.6 to 5 uM
T2 sequence (whole entry): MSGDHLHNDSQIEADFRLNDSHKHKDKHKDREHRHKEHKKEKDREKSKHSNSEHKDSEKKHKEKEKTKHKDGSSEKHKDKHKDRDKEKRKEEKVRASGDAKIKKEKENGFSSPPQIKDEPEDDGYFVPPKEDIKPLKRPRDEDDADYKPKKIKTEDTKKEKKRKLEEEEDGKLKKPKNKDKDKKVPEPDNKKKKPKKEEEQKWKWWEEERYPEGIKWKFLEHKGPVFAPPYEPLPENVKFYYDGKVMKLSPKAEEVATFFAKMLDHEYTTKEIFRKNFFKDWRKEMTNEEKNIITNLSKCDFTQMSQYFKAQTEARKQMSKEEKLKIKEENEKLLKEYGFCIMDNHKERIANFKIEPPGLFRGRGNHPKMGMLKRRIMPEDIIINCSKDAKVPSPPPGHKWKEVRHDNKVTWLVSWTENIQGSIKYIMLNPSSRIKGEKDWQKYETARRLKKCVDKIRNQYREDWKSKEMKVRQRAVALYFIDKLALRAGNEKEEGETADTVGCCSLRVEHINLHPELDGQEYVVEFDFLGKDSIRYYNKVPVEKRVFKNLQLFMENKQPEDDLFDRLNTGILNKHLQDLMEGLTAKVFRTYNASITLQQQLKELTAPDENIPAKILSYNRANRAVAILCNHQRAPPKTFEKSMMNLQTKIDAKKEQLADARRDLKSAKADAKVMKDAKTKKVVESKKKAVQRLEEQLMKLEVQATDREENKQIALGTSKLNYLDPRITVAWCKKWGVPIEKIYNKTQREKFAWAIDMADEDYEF

HeLa = test: Antiproliferative activity against human HeLa cells after 48 hrs by MTT assay; type: functional, cell-based; in short: as §1
[4] = target: T1, DNA topoisomerase 2-alpha; test: Inhibition of purified human topoisomerase 2-mediated relaxation of supercoiled pBR322 DNA at 20 uM incubated for 30 mins by agarose gel electrophoresis
In short: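 Reactions contained 0.2 μg supercoiled pBR322 in 50 mM Tris-HCl pH 8.0, 150 mM NaCl, 10 mM MgCl2, 0.5 mM DTT, 30 μg/ml BSA, normally 2 mM ATP (1, 2 or 4 mM in ATP-competition runs). Started with 1 U human Topo II, 30 min at 37 °C, stopped with sarcosyl buffer, run on 1% agarose 1.5 h at 75 V, gel-stained and imaged under UV.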

K562 = test: Antiproliferative activity against human K562 cells after 48 hrs by MTT assay; type: functional, cell-based; conditions: K562, 48 h; in short: as §1
[5] = target: T1, DNA topoisomerase 2-alpha; conditions: HL-60, 10 uM
HL-60 = test: Resistance index, ratio of IC50 for human HL60/MX2 cells to IC50 for HL60 cells; type: functional
In short: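 Resistance index calculated as MTT-derived IC50 (48 h exposure, 0-50 μM, A570 readout) in HL-60/MX2 divided by IC50 in parental HL-60.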

[6] = Antiproliferative activity against human MDA-MB-201 cells after 48 hrs by MTT assay; type: functional, cell-based; in short: as §1
[7] = Antiproliferative activity against human HL60/MX2 cells after 48 hrs by MTT assay; type: functional, cell-based; conditions: HL60/MX2, 48 h; in short: as §1
HEK293 = test: Cytotoxicity against HEK293 cells after 48 hrs by MTT assay; type: cell-based; conditions: Homo sapiens, HEK293, 48 h

IC50 (Raji): 1.68 µM | inhibition [1]: Active | IC50 (A549): 6.74 µM | inhibition [3]: Active | IC50 (HeLa): 32.5 µM | inhibition [4]: Active | IC50 (K562): 0.51 µM | inhibition [5]: Active
Compound: COc1cc([C@@H]2c3cc4c(cc3[C@@H](O[C@@H]3O[C@@H]5CO[C@@H](C)O[C@H]5[C@H](O)[C@H]3O)[C@H]3COC(=O)[C@H]23)OCO4)cc(OC)c1O [ETOPOSIDE]
IC50 [2]: 0.16 µM | Ratio IC50 (HL-60): 56.4 | IC50 [6]: 31.3 µM | IC50 [7]: 9.02 µM | IC50 (HEK293): 0.69 µM
